The assay has as its system Jurkat/DNR viability with daunorubicin, trypan blue, 7 d. Description: chemoreversal in ABCB1 cells, dose response, ABC transporter inhibitor project, paired ABCG2 counter-screen, SAR hit validation (AID 488973). To be noted: for CC50: measured here: toxicity without chemotherapeutic (TD50). In a few lines:
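assay system = ABCB1-expressing drug-resistant Jurkat/DNR cells | input = 100,000 cells per mL | probe or stimulus = fixed daunorubicin | dosing = test compound dose series from 0.1 to 100 µM | schedule = 7-day exposure of cells to test compound | signal = trypan blue cell counts | evaluation = chemo-reversal 50% concentration (CR50) set against 50% toxic dose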
In general terms: A counterscreen serves to expose hits that act by an unwanted route or on another target.

These results are taken from PubChem BioAssay AID488973 (NMMLSC, 2010).

Calls of active or inactive are those of the source.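 How the source made its calls: active means toxic dose over ten times the dose restoring drug killing, with toxic dose under 15 µM; inactive means the rest.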 Where only a bound is given, the exact number is not on record here.

As usually defined, the EC50 is the concentration giving half of the maximal effect. What is called CC50 is the concentration giving 50% cytotoxicity.

In the case of `O=C(c1ccco1)N1CCN(c2cc(-c3ccccc3)nc3cc(-c4cccc(F)c4)nn23)CC1`, the EC50 is 0.58 µM (inactive) and the CC50 was found to be 2.16 µM.
On the same counts, the results for `COc1cccc(-c2cc3nc(C)c(C)c(N4CCN(Cc5ccco5)CC4)n3n2)c1` are 0.02 µM and over 100 µM.
As for `O=C(c1ccoc1)N1CCN(c2cc(-c3ccco3)nc3cc(-c4ccccc4)nn23)CC1`, the EC50 was 0.55 µM (inactive) and the CC50 is 5.52 µM.
On the same counts, the results for `COc1ccc(-c2cc3nc(-c4ccccc4)cc(N4CCN(C(=O)c5ccsc5)CC4)n3n2)cc1` are 0.14 µM (inactive) and 4.9 µM.
On the same counts, the results for `O=C(c1cccnc1)N1CCN(c2cc(-c3ccccc3)nc3cc(-c4cccc(Cl)c4)nn23)CC1` are 0.17 µM (inactive) and 4.72 µM.
For the compound `Cc1nc2cc(-c3ccc4c(c3)OCO4)nn2c(N2CCN(C(=O)c3ccoc3)CC2)c1C`, the EC50 is 0.13 µM and the CC50 was over 100 µM.
For `COc1cc(OC)cc(-c2cc3nc(C)c(C)c(N4CCN(C(=O)c5ccoc5)CC4)n3n2)c1`, the EC50 is 0.1 µM (inactive) and the CC50 amounted to 9.52 µM.
The like results for `Cc1nc2cc(-c3ccc(F)cc3)nn2c(N2CCN(C(=O)c3ccco3)CC2)c1C` were, in that order, 1.82 µM (inactive) and 5.33 µM.
The like results for `O=C(c1ccco1)N1CCN(c2c3c(nc4cc(-c5cccc(F)c5)nn24)CCCC3)CC1` were, in that order, 2.94 µM (inactive) and 5.32 µM.
The like results for `O=C(c1ccoc1)N1CCN(c2cc(-c3ccncc3)nc3cc(-c4cccc(Cl)c4)nn23)CC1` were, in that order, 0.6 µM (inactive) and 13.5 µM.
As to `O=C(c1ccco1)N1CCN(c2cc(-c3ccccc3)nc3cc(-c4cccc(Cl)c4)nn23)CC1`, the EC50 is 0.7 µM (inactive) and the CC50 is 3.18 µM.
The like results for `Cc1cc(N2CCN(C(=O)c3ccco3)CC2)n2nc(-c3ccc(F)cc3)cc2n1` were, in that order, 5.33 µM (inactive) and 4.2 µM.
`O=C(c1ccoc1)N1CCN(c2cc(-c3ccccc3)nc3cc(-c4ccncc4)nn23)CC1`: the EC50 is 1.52 µM (inactive) and the CC50 amounted to 9.52 µM.
Regarding `Cc1nc2cc(-c3cccc(Cl)c3)nn2c(N2CCN(C(=O)c3ccsc3)CC2)c1C`, the EC50 is 1.13 µM (inactive) and the 50% cytotoxic concentration (CC50) worked out at 10.1 µM.
The like results for `COc1cccc(-c2cc(N3CCN(C(=O)c4ccoc4)CC3)n3nc(-c4cccc(OC)c4)cc3n2)c1` were, in that order, 0.03 µM (inactive) and 7.93 µM.
On the same counts, the results for `Cc1nc2cc(-c3cccc(Cl)c3)nn2c(N2CCN(C(=O)c3ccco3)CC2)c1C` are 1.58 µM and over 100 µM.
On the same counts, the results for `Cc1ccc(-c2cc3nc(-c4ccccc4)cc(N4CCN(C(=O)c5ccoc5)CC4)n3n2)cc1` are 0.29 µM (inactive) and 5.77 µM.
Turning to `COc1cccc(-c2cc3nc(-c4ccco4)cc(N4CCN(C(=O)c5ccoc5)CC4)n3n2)c1`, the EC50 is 0.47 µM (inactive) and the CC50 came to 5.52 µM.
On the same counts, the results for `O=C(Cc1ccccc1)N1CCN(c2cc(-c3ccccc3)nc3cc(-c4cccc(Cl)c4)nn23)CC1` are 0.51 µM and 17.8 µM.
On the same counts, the results for `COc1ccc(-c2cc3nc(-c4ccccc4)cc(N4CCN(C(=O)c5ccoc5)CC4)n3n2)cc1` are 0.23 µM (inactive) and 5.54 µM.
As to `COc1ccc(-c2[nH]nc3nc(N4CCN(C(=O)c5ccoc5)CC4)cc(C(F)(F)F)c23)cc1`, the EC50 is 0.33 µM (inactive) and the CC50 came out at 0.455 µM.
The like results for `COc1ccc(-c2cc3nc(-c4ccccc4)cc(N4CCN(C(=O)c5ccccc5)CC4)n3n2)cc1` were, in that order, 0.19 µM and 16.9 µM.
On the same counts, the results for `Cc1cc(N2CCN(C(=O)c3ccco3)CC2)n2nc(C)c(-c3ccccc3)c2n1` are 3.58 µM (inactive) and 3.31 µM.
The like results for `COc1ccc(-c2cc3nc(C)c(C)c(N4CCN(C(=O)c5ccco5)CC4)n3n2)cc1` were, in that order, 0.53 µM and over 100 µM.
Turning to `O=C(C1CCCO1)N1CCN(c2c3c(nc4cc(-c5cccc(F)c5)nn24)CCCC3)CC1` (centres undefined), the EC50 is 3.58 µM (inactive) and the CC50 was 12.3 µM.
On the same counts, the results for `COc1cccc(-c2cc3nc(C)c(C)c(N4CCN(C(=O)c5ccoc5)CC4)n3n2)c1` are 0.82 µM and over 100 µM.
On the same counts, the results for `O=C(c1ccncc1)N1CCN(c2cc(-c3ccccc3)nc3cc(-c4cccc(Cl)c4)nn23)CC1` are 0.25 µM (inactive) and 10.9 µM.
The like results for `Cc1nc2cc(-c3cccc(Cl)c3)nn2c(N2CCN(C(=O)c3ccoc3)CC2)c1C` were, in that order, 0.51 µM (inactive) and 5.33 µM.
In the case of `COc1ccccc1-c1cc2nc(-c3ccccc3)cc(N3CCN(C(=O)c4ccoc4)CC3)n2n1`, the EC50 is 0.45 µM (inactive) and the CC50 turned out to be 4.37 µM.
The like results for `Cc1cc(N2CCN(C(=O)c3ccco3)CC2)n2nc(-c3ccccc3)nc2n1` were, in that order, 4.92 µM (inactive) and 11.8 µM.
In the case of `COc1ccc(-c2cc3nc(C)c(C)c(N4CCN(C(C)=O)CC4)n3n2)cc1`, the EC50 was 6 µM and the CC50 stood at 105 µM.
Regarding `Cc1nc2ncnn2c(N2CCN(C(=O)c3ccco3)CC2)c1Cc1ccccc1`, the EC50 was 12.3 µM (inactive) and the CC50 was over 100 µM.
The like results for `COc1cccc(C(=O)N2CCN(c3cc(-c4ccccc4)nc4cc(-c5cccc(Cl)c5)nn34)CC2)c1` were, in that order, 0.35 µM and over 100 µM.
The like results for `O=C(c1ccoc1)N1CCN(c2cc(-c3ccco3)nc3cc(-c4cccc(Cl)c4)nn23)CC1` were, in that order, 0.53 µM (inactive) and 8.53 µM.
On the same counts, the results for `O=C(c1ccoc1)N1CCN(c2cc(-c3cccnc3)nc3cc(-c4cccc(Cl)c4)nn23)CC1` are 0.2 µM (inactive) and 5.33 µM.
For `CC(=O)N1CCN(c2c(C)c(C)nc3cc(-c4cccc(F)c4)nn23)CC1`, the EC50 is 19.8 µM (inactive) and the CC50 is over 100 µM.
For `O=C(c1ccco1)N1CCN(c2cc(Cc3ccccc3)nc3cc(-c4cccc(Cl)c4)nn23)CC1`, the EC50 is 1.41 µM (inactive) and the CC50 stood at 8.47 µM.
